Measured values from ChEMBL document CHEMBL1132920, “Syntheses of (R)- and (S)-2- and 6-fluoronorepinephrine and (R)- and (S)-2- and 6-fluoroepinephrine: effect of stereochemistry on fluorine-induced adrenergic selectivities” (J Med Chem, 2000).
pKi: −log10 of the molar value.

Assays:
[1] = biological target: T1, Adrenergic receptor alpha-1 (Rattus norvegicus, UniProt P15823+P23944+P43140); experiment: Binding of [3H]prazosin to alpha-1 adrenergic receptor of rat cerebral cortical membranes; type: cell membranes, Membrane
T1 sequence (P15823 whole entry): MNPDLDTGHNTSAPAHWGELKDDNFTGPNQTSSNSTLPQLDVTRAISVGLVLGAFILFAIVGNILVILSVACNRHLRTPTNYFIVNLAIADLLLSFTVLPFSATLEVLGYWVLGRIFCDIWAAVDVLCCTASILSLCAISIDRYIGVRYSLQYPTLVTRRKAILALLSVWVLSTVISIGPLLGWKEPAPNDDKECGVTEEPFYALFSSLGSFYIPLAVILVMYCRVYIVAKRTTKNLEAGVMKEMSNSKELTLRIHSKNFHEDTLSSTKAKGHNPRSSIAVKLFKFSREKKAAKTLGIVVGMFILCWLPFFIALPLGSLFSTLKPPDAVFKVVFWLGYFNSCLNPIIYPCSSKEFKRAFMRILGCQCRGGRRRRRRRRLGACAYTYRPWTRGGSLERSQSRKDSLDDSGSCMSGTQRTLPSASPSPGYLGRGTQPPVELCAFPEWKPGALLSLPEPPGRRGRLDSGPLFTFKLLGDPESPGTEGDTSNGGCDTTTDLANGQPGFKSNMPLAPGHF
T1 sequence (P23944 whole entry): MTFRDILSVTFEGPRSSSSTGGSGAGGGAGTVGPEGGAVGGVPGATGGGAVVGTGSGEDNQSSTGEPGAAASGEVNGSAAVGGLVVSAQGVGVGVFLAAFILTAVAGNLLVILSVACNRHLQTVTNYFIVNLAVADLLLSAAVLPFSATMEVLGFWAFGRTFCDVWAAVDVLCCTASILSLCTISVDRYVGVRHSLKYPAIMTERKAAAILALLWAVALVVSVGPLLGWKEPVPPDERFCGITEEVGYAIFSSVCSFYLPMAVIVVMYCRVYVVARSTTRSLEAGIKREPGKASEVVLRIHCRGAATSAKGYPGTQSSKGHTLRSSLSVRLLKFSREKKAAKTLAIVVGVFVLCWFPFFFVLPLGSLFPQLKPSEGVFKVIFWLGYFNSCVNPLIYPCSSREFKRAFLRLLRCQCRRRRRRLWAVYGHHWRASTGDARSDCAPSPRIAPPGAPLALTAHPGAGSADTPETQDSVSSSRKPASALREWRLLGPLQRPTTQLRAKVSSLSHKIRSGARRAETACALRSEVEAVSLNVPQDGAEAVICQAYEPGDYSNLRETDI
T1 sequence (P43140 whole entry): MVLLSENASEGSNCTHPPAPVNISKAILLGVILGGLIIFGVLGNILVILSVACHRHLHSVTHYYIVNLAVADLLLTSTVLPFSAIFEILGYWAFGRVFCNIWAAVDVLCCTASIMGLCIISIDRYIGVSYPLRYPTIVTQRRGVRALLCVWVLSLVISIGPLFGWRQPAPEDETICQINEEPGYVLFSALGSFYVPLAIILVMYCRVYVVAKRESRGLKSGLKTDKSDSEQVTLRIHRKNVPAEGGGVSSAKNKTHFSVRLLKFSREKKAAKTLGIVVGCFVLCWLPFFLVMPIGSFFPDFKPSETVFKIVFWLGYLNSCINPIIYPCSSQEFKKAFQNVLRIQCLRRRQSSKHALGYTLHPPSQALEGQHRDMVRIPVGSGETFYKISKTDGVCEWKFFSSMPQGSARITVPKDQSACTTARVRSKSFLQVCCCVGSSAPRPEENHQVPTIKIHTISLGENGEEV
How it was run: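 Affinity at alpha-1 adrenergic receptors measured as inhibition of specific [3H]prazosin binding to rat cerebral cortical membranes.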

[2] = biological target: T2, Adrenergic receptor alpha-2 (Rattus norvegicus, UniProt P22086+P19328+P22909); experiment: Binding of [3H]clonidine to alpha-2-adrenergic receptor of rat cerebral cortical membranes; type: cell membranes, Membrane
T2 sequence (P22086 whole entry): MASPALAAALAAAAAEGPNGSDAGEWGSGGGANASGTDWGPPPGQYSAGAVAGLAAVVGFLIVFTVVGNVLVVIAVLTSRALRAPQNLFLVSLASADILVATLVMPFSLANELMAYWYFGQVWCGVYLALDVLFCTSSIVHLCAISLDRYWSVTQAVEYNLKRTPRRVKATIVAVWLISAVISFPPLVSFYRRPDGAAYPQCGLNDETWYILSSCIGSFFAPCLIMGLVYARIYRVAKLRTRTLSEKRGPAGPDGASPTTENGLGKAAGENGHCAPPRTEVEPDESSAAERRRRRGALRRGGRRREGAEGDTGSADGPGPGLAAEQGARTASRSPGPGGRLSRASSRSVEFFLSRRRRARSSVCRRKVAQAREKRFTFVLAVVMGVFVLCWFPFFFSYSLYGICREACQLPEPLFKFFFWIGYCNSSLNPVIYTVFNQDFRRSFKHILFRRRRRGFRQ
T2 sequence (P19328 whole entry): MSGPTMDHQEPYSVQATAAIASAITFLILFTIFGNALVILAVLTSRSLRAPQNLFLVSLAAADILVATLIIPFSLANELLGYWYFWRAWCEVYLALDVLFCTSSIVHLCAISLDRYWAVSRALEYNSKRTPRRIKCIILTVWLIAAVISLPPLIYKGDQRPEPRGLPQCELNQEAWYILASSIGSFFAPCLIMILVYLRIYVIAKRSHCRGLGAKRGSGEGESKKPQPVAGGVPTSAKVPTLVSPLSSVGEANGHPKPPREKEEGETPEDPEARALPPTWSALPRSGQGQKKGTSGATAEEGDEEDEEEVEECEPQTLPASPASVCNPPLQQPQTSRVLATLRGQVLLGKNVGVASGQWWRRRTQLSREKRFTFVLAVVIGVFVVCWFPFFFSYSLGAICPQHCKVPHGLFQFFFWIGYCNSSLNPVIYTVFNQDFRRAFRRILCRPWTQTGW
T2 sequence (P22909 whole entry): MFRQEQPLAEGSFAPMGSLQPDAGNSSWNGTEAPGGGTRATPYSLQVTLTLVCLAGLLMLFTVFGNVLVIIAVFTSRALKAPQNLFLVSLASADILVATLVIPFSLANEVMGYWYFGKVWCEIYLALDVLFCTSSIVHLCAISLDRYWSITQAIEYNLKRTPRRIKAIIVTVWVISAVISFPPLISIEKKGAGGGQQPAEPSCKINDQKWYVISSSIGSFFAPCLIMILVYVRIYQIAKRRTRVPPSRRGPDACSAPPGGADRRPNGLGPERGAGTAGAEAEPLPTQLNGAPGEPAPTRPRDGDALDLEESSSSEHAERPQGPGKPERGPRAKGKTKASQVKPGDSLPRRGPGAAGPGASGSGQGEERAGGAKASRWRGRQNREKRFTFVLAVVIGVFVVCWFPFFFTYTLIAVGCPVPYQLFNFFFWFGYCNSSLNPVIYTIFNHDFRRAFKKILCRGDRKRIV

[3] = biological target: Beta-1 adrenergic receptor (Rattus norvegicus, UniProt P18090); experiment: Binding of [3H]dihydroalprenolol to beta-1 adrenergic receptor of rat cerebral cortical membranes; type: cell membranes, Membrane
How it was run: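 Competition assay measuring displacement of specific [3H]dihydroalprenolol binding from rat cerebral cortical membranes to give beta-1 adrenergic receptor affinity.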

[4] = biological target: Adrenergic receptor alpha-1 (Rattus norvegicus) (UniProt P15823+P23944+P43140); experiment: Binding of [3H]prazosin to alpha-1 adrenergic receptor of rat cerebral cortical membranes at 100 uM; type: cell membranes; details: Membrane

Sequence of Beta-1 adrenergic receptor (P18090 whole entry): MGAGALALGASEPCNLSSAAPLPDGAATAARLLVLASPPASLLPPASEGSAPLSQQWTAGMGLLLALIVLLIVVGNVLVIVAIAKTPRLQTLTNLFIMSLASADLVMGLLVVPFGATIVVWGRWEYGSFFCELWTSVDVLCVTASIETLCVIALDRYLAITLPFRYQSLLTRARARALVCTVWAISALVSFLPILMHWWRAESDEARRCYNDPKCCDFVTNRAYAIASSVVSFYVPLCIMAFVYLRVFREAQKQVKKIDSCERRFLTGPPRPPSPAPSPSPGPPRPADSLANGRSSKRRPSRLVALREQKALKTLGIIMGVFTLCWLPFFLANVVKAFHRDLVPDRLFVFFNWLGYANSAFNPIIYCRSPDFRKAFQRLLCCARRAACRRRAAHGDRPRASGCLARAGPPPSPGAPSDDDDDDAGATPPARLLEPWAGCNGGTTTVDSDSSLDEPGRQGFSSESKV

CNC[C@@H](O)c1ccc(O)c(O)c1F was tested, and the Ki [1] was ~ 40 uM and the Ki [2] was 0.053 µM.

Work on NCCc1ccc(O)c(O)c1 [DOPAMINE] yielded a Ki [1] of 14 µM and a Ki [2] of 0.058 µM.

Work on CNC[C@@H](O)c1cc(O)c(O)cc1F yielded a pKi [3] of about 3.40 and a Ki [2] of 0.078 µM.

For NC[C@H](O)c1cc(O)c(O)cc1F, the Ki [1] was 3.7 µM.

NC[C@@H](O)c1ccc(O)c(O)c1F was tested, and the inhibition [4] was 12% and the Ki [2] was 0.32 µM.

NCCc1cc(O)c(O)cc1F gave a Ki [1] of 6 µM, a pKi [3] of 4.39 and a Ki [2] of 0.04 µM.

NC[C@@H](O)c1cc(O)c(O)cc1F was tested, and the Ki [1] was ~ 12 uM.

In the case of NC[C@H](O)c1ccc(O)c(O)c1F, the Ki [1] was ~ 25 uM and the Ki [2] was 0.55 µM.

Compound CNCC(O)c1ccc(O)c(O)c1F (racemic) has a Ki [2] of 0.06 µM.

CNC[C@@H](O)c1ccc(O)c(O)c1 [L-ADRENALINE] was tested, and the pKi [3] was 4.89.

Compound CNCC(O)c1cc(O)c(O)cc1F (racemic) has a pKi [3] of about 3.85 and a Ki [2] of 0.014 µM.

For CNC[C@H](O)c1ccc(O)c(O)c1 (racemic) [EPINEPHRINE], the pKi [3] was 5.68.

NCC(O)c1cc(O)c(O)cc1F (racemic) was tested, and the inhibition [4] was 20%.

With NCC(O)c1ccc(O)c(O)c1 (single isomer, unassigned) the inhibition [4] was 18%.

Work on CNC[C@H](O)c1ccc(O)c(O)c1F yielded a Ki [2] of 0.067 µM.

NCC(O)c1ccc(O)c(O)c1F (racemic) was tested, and the Ki [1] was ~ 50 uM and the Ki [2] was 0.6 µM.

For CNC[C@H](O)c1cc(O)c(O)cc1F, the pKi [3] was about 4.00 and the Ki [2] was 0.013 µM.

In the case of NCCc1ccc(O)c(O)c1F, the Ki [1] was 16 µM, the pKi [3] was 4.72 and the Ki [2] was 0.12 µM.
